Screens as filed in PubChem BioAssay.
KCNQ1 block: blocks the human KCNQ1 potassium channel | P51787 | CHO-K1 KCNQ1, FluxOR thallium flux fluorescence; hits give high values | B-score at 10 µM | 310,000 compounds, 1.3% hits;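 active = compounds whose thallium flux B-score, printed positive for inhibition, exceeds three library SD while starting fluorescence stays within three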;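 also: channel opened by potassium depolarization with thallium stimulus after 20 min compound exposure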
KCNQ1 act: human KCNQ1 channel potentiation or activation; P51787; 310,000 compounds, 0.35% hits; CHO-K1 KCNQ1, thallium flux FluxOR fluorescence; hits give high values; B-score at 10 µM;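 active = fluorescence ratio B-score, a plate-corrected score, at least three library SD, with initial intensity B-score within 5 SD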
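Assay system: CHO-K1 cells stably expressing KCNQ1; Medium: assay buffer with matched DMSO; Also added: K+/Tl+ depolarizing stimulus; Dosing: single dose; Timing: dye 90 min, compound 20 min, room temperature; Measured by: kinetic FluxOR thallium fluorescence, 10-s 1-Hz baseline, 110-s post-stimulus read; Read-out: peak-minus-minimum fluorescence over initial fluorescence, negative-control normalized, B-scored.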
KCC2 mod: modulates chloride dependent transport by human KCC2. B-score of Tl+ flux slope (higher = more flux/activation; lower = inhibition) at 10 µM. AID 1456. 190,000 compounds, 2.2% hits. Q9H2X9. KCC2 cells, thallium flux FluoZin-2 fluorescence;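 active = thallium flux slope and its plate-corrected score both differing from the plate sample mean at a set confidence after two filtering rounds, in either direction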;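 also: slope of fluorescence scaled to starting intensity during 10 to 20 s after thallium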
Target sequence (Q9H2X9 whole entry, looked up): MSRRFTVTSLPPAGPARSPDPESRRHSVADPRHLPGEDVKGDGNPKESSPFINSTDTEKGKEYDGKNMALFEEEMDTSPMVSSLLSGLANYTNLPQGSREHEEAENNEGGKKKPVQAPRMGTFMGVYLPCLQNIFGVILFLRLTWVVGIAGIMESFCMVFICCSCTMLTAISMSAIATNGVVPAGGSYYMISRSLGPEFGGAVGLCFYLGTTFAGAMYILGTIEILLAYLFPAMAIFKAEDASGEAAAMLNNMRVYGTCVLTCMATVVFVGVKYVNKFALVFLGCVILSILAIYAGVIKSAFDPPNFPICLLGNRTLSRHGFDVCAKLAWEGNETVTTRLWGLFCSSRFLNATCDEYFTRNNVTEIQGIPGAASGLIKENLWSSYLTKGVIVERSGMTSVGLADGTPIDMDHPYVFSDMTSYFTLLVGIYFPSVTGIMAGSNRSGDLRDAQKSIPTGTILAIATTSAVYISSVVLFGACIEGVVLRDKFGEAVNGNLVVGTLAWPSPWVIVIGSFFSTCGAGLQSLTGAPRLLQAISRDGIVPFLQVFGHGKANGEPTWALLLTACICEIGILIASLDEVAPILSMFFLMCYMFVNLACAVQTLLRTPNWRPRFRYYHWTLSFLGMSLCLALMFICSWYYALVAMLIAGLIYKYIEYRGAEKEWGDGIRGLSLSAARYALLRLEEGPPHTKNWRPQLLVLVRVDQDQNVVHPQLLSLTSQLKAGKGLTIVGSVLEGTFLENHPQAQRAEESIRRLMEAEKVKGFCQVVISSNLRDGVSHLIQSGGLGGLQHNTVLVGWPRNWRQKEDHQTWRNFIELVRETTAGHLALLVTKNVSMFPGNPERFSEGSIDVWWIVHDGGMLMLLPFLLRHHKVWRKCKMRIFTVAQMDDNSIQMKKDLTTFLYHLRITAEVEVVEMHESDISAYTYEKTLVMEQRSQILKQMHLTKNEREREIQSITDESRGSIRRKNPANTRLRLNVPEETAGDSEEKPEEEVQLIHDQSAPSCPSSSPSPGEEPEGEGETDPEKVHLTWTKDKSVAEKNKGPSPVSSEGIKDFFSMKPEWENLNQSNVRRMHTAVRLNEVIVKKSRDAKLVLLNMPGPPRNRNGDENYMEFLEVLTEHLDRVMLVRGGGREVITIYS
KCNK3 inh: human KCNK3 channel inhibition, primary screen. B-score at 10 µM. O14649. AID 602410. CHO-KCNK3 thallium flux, FluxOR fluorescence; hits give low values. 340,000 compounds, 0.84% hits;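 active = B-score under library mean minus 4 SD, starting fluorescence ratio at most library mean plus 5 SD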;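 also: more negative B-score means stronger inhibition of thallium flux through KCNK3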
KCNK9 block: human KCNK9 channel inhibition; Q9NPC2; HEK293 KCNK9, FluxOR thallium flux fluorescence; hits give low values; B-score at 10 µM; 310,000 compounds, 1.2% hits; AID 488922;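 active = ratio B-score over 3 SD below the library mean, with starting fluorescence within 5 SD of its mean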;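 also: negative B-score means less thallium flux so channel inhibition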
hERG rescue: shields human hERG channel from block by proarrhythmic agents; activation (rescue from dofetilide block), less the hit threshold, % at 10 µM; 310,000 compounds, 0.51% hits; Q12809; CHO-hERG, FluxOR thallium flux, dofetilide IC70 present;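 active = activation above the mean of controls blocked by dofetilide plus 5 SD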;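 also: thallium influx through hERG after potassium depolarization seen as dye fluorescence rise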
KCNK9 inh conf: human KCNK9 inhibitor confirmation; AID 492992; HEK293 KCNK9 cells, FluxOR thallium flux fluorescence; 4,900 compounds, 43% hits; shares compounds with KCNK9 block; inhibition, % at 10 µM;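 active = thallium signal inhibited by more than 5 SD of the compound-free buffer control wells, on both duplicate plates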;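 also: 0% = assay buffer control wells without compound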
Kir2-1 spec: selectivity of KCNK9 modulators against mouse Kir2.1; shares compounds with KCNK9 block; Kir2.1 cells, FluxOR thallium flux fluorescence; inhibition, % at 10 µM; 4,900 compounds, 4% hits;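 active = thallium signal drop more than 5 SD beyond the mean of the no-compound control wells, seen in both duplicate plates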;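 also: signal is fluorescence rise after thallium addition divided by baseline fluorescence; plate controls were assay buffer only for no effect and full block by chlorpromazine control for full effect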
KCNK9 uninduced: second check of KCNK9 modulator effects in non-induced HEK293 cells; shares compounds with KCNK9 block; FluxOR thallium flux; inhibition, % at 10 µM; 4,900 compounds, 40% hits; AID 492997;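 active = thallium signal drop beyond 5 SD of the untreated control mean, on both duplicate plates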;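 also: plate controls were buffer only IC0 wells for no effect and SID17386958 at its maximal inhibitory level for full effect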
KCNK3 inh conf: human KCNK3 channel inhibition, confirmation assay | shares compounds with KCNK3 inh | 2,400 compounds, 99% hits | ratio percent of control, % at 10 µM | CHO-KCNK3 thallium flux, FluxOR fluorescence; 0% buffer, 100% carvedilol maximal block;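 active = ratio percent of control, averaged over triplicates, above buffer control mean plus 5 SD, cut at about 64% in these data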;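 also: ratio is the fluorescence rise from min to max over baseline after thallium stimulus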
KCNK3 noninduced: KCNK3 inhibitor counter-screen hit in non-induced cells | 2,400 compounds, 40% hits | shares compounds with KCNK3 inh | AID 651747 | thallium flux ratio (lower = more inhibition) at 10 µM | non-induced KCNK3 parental cells, FluxOR thallium flux; hits give low values;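 active = thallium flux ratio, averaged over three wells, more than 5 SD below the buffer control mean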;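 also: host cells are CHO cells without KCNK3 induction; ratio is peak minus trough fluorescence over baseline then normalized to buffer controls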
Numbers without * were called inactive; i = inactive; · = no result shown. Most compounds without a hit are left out; they make up all but 4.1% or so of the library.

SMILES	KCNQ1 block	KCNQ1 act	KCC2 mod	KCNK3 inh	KCNK9 block	hERG rescue	KCNK9 inh conf	Kir2-1 spec	KCNK9 uninduced	KCNK3 inh conf	KCNK3 noninduced
O=C(O)c1ccccc1-c1nc2ccccc2[nH]1	i	i	-0.28	i	i	-3	·	·	·	·	·
Cc1ccccc1Nc1nc(Nc2ccccc2C)nc(SC2=NCCS2)n1	i	i	-0.65	-13*	-9.9*	-6	37%*	i	26%*	124*	0.12*
CN(/N=C/c1cc(Cl)cc(Cl)c1O)c1c(Cl)cccc1[N+](=O)[O-]	i	i	0.26	-11*	-13*	-5	62%*	i	48%*	116*	0.15*
Cc1ccc(C)c(N2CCN(C(=O)CCc3nc(-c4ccccc4Cl)no3)CC2)c1	·	·	·	i	·	·	·	·	·	·	·
COc1ccc(CN(C)CC(=O)Nc2cccc(S(=O)(=O)N(C)c3ccccc3)c2)c(OC)c1	·	·	·	i	·	·	·	·	·	·	·
CCC(C)n1c(SCC(=O)Nc2cc(C(C)(C)C)nn2-c2ccccc2)nc2ccccc2c1=O (stereo not drawn)	10*	i	0.65	i	-8.2*	-5	40%*	i	38%*	105*	0.13*
Cc1ccc(Cc2nnc3n(-c4cccc(C)c4)nc(C(=O)c4ccccc4)n3c2=O)cc1	i	i	-0.17	i	i	-10	i	i	i	·	·
O=C1C2C(c3cccc(/C=C/c4ccccc4)c3)CC=CC2C(c2ccc3ccccc3c2)N1Cc1ccccc1 (stereo not drawn)	i	i	0.048	i	i	-8	·	·	·	·	·
Cc1ccc(NC(=S)N(CCN2CCCCC2)Cc2ccco2)cc1Cl	i	i	0.59	-10*	-8.2*	-10	i	i	26%*	108*	i
COc1cccc2[nH]c3c(N4CCN(Cc5ccc6c(c5)OCO6)CC4)ncnc3c12	i	i	-0.047	·	i	-9	·	·	·	·	·
c1ccc(CN2c3ccccc3-c3nc4ccccc4n3C2c2ccccn2)cc1 (stereo not drawn)	i	i	-1.1	-10*	-14*	-30	66%*	i	40%*	123*	i
CCN(CC)S(=O)(=O)c1ccc(C(=O)NNC(=O)c2cccs2)cc1	i	i	1.2	i	i	-10	·	·	·	·	·
COc1ccccc1NS(=O)(=O)c1ccc(O)c(C(=O)OCc2cccc([N+](=O)[O-])c2)c1	i	i	-1.3	-8.8*	-9.2*	-10	i	i	28%*	99*	i
COc1ccc(OC)c2c1C(=O)C(Cl)=C(Cl)C2=O	10*	i	-2.5	-8.9*	-9.8*	-30	58%*	41%*	87%*	151*	0.089*
O=C(NNC(=O)c1cc(-c2ccc(Cl)cc2)nc2ccccc12)c1csc(N2CCOCC2)n1	i	i	·	-9*	-10*	-17	28%*	i	i	80*	i
COc1ccccc1N=Nc1nc(-c2ccccc2)c(-c2ccccc2)[nH]1	i	i	-0.66	i	i	-28	·	·	·	·	·
Cc1cc(Nc2ccc(Cl)cc2)n(-c2cccc(Cl)c2)n1	i	i	·	-9*	-8.2*	-14	50%*	i	32%*	149*	0.15*
Cc1ccc(C2CC(=O)NC(SCc3ccccc3)=C2C#N)cc1 (stereo not drawn)	i	i	-0.0098	i	i	-11	·	·	·	·	·
O=C(Nc1ccc(F)cc1)Nc1cccnc1	i	i	·	i	i	-9	·	·	·	·	·
